The values that follow come from ChEMBL document CHEMBL5678808, “Human target validation of phosphoinositide 3-kinase (PI3K)β: effects on platelets and insulin sensitivity, using AZD6482 a novel PI3Kβ inhibitor” (J Thromb Haemost, 2012).

Each structure is given as a SMILES string. Active and inactive are the calls of the source. No cut-off for these calls is given here.

The target of assay [1] is Phosphatidylinositol 4,5-bisphosphate 3-kinase catalytic subunit beta isoform (Homo sapiens, UniProt P42338). As to the kind of experiment: Inhibition of recombinant human PI3Kbeta using PIP2 as substrate preincubated for 20 mins followed by substrate and ATP addition and measured after 20 mins by biotinylated-PIP3 based alphascreen assay. (In general: In Alpha technology, singlet oxygen from a donor bead excites a nearby acceptor bead.)

Assay [2] concerns the target Phosphatidylinositol 4,5-bisphosphate 3-kinase catalytic subunit alpha isoform (Homo sapiens, UniProt P42336). Put plainly: Inhibition of recombinant human PI3Kalpha using PIP2 as substrate preincubated for 20 mins followed by substrate and ATP addition and measured after 20 mins by biotinylated-PIP3 based alphascreen assay.
Assay [3] deals with Rattus norvegicus. As to the kind of experiment: Effect on insulin resistance in iv dosed Sprague-Dawley rat assessed as plasma concentration required to show relative HOMA index of 3. It is filed as functional, organism-based.
Assay [4] is filed under the species Homo sapiens. Put plainly: Inhibition of PI3Kalpha/beta/gamma/delta in human platelet rich plasma assessed as reduction in TRAP-induced platelet aggregation at 5 uM preincubated for 10 mins followed by TRAP addition and measured after 5 mins by light transmission aggregometry. To be noted: time 15.0 min. It is filed as cell-free. In short, it runs like this:
(§1)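 Venous blood from healthy human donors, citrate-anticoagulated; undiluted platelet-rich plasma tested in an in-house 96-well plate light transmission aggregometry assay. Agonist concentration-response curves run without and with inhibitor. Values are means, n = 4.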

Assay [5] is filed under the species Homo sapiens. As to the kind of experiment: Inhibition of PI3Kalpha/beta/gamma/delta in human platelet rich plasma assessed as reduction in collagen-induced platelet aggregation at 5 uM preincubated for 10 mins followed by collagen addition and measured after 10 mins by light transmission aggregometry. Conditions: time 20.0 min. The assay is classed as cell-free. In short, it runs like this:
as §1

Assay [6] is filed under the species Homo sapiens. Put plainly: Inhibition of PI3Kalpha/beta/gamma/delta in human platelet rich plasma assessed as reduction in ADP-induced platelet aggregation at 5 uM preincubated for 10 mins followed by ADP addition and measured after 5 mins by light transmission aggregometry. The assay is classed as cell-free. Conditions: time 15.0 min. The method in brief:
as §1

Phosphatidylinositol 4,5-bisphosphate 3-kinase catalytic subunit alpha isoform, sequence (P42336 whole entry, canonical isoform): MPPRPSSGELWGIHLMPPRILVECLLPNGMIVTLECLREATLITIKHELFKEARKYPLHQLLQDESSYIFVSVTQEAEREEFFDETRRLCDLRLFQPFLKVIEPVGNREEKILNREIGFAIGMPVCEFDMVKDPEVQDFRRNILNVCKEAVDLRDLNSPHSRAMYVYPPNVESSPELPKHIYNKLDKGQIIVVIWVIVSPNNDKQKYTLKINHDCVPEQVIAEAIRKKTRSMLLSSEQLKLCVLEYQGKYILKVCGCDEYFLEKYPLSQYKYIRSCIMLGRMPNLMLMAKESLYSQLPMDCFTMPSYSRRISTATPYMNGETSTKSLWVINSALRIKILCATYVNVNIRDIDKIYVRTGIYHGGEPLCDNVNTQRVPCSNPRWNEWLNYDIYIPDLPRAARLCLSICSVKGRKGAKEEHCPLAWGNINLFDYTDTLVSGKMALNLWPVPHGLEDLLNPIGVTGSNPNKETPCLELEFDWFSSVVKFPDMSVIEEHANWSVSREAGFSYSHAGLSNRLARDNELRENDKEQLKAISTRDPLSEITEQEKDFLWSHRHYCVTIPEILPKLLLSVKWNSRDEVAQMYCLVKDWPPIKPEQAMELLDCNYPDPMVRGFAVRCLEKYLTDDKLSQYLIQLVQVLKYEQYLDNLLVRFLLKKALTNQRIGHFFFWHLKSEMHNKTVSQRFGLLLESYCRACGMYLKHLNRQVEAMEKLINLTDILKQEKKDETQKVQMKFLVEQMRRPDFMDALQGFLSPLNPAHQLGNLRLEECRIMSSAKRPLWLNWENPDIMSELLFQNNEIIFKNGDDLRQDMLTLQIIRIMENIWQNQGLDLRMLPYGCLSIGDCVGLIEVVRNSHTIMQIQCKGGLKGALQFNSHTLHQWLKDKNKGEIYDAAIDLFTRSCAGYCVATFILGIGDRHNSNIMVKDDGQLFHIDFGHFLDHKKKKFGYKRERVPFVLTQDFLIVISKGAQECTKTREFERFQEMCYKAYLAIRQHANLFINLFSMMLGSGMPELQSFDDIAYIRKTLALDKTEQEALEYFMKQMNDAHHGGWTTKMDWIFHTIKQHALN
Phosphatidylinositol 4,5-bisphosphate 3-kinase catalytic subunit beta isoform, sequence (P42338 whole entry, canonical isoform): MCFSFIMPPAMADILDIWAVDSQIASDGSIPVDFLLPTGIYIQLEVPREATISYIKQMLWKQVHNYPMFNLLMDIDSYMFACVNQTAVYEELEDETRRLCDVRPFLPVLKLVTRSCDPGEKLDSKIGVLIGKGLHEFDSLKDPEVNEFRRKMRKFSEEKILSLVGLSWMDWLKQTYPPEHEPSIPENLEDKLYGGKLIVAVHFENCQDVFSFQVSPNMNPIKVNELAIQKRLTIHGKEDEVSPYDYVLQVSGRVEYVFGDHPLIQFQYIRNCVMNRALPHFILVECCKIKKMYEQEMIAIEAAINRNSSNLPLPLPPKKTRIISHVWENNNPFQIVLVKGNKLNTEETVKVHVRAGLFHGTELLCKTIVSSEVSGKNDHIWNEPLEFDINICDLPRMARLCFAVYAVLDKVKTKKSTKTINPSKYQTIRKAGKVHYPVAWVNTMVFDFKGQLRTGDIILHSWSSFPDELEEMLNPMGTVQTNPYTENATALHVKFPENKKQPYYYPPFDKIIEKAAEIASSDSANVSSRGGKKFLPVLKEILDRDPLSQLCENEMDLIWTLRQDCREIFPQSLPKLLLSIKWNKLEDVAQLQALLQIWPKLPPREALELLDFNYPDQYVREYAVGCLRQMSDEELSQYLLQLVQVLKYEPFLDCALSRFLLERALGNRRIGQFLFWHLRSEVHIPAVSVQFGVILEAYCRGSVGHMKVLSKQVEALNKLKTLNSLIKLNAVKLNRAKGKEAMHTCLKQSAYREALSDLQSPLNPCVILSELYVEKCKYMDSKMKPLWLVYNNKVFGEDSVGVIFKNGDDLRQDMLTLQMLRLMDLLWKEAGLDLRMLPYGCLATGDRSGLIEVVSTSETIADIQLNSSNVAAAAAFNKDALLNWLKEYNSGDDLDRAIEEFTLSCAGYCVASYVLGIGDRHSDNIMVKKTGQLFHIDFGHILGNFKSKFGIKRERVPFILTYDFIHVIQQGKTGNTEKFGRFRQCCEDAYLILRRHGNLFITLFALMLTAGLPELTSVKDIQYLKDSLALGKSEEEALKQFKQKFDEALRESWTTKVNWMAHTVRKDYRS

On to `Cc1cc(F)ccc1Oc1cccc2c(=O)cc(N3CCOCC3)[nH]c12`, for which the half-maximal inhibitory concentration (IC50) (commonly the concentration at which inhibition is half-maximal) is 160 nM in assay [1] and 22800 nM in assay [2]. Moreover, in assay [3], the Cp is more than 40 µM.

As for `CC(=O)Nc1nc(C)c(-c2cnc(Cl)c(NS(C)(=O)=O)c2)s1`, the IC50 in assay [1] is 110 nM; in assay [2], 10 nM. Moreover, the Cp in assay [3] was 0.3 µM.

As for `COC[C@H]1OC(=O)c2coc3c2[C@@]1(C)C1=C(C3=O)[C@@H]2CCC(=O)[C@@]2(C)C[C@H]1OC(C)=O`, the inhibition result in assay [4], in assay [5] and in assay [6] was “Active” in each case.

For `Cc1cc(C(C)Nc2ccccc2C(=O)O)c2nc(N3CCOCC3)cc(=O)n2c1` (stereo not given), the Cp in assay [3] amounted to 30 µM.
